Screening results deposited in PubChem by several laboratories.
NF-kB expr up – raises NF-kB expression in human neuronal cells. 1.6% of 190,000 active. fold change at 12.5 µM. NF-kB reporter expression; stronger effect = higher value; in the data active = fold change above about 3.3
STAT1 act – increases IFN-gamma driven STAT1 reporter signal. NIH 3T3 STAT1-luciferase reporter, luminescence; 100% = IFN-gamma alone, no compound. 2.6% of 200,000 active. activation (% of control), % at 5.5 µM. AID 932;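 active = activation above the screen-wide mean activation plus 3 SD, cut at about 130% in these data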
FLuc stim CS – affects firefly luciferase, flagging false hits in luciferase stimulation screens | ATPlite luciferase biochemical, luminescence, 10 min; 0 = ATP-free wells, 1 = DMSO control | activation factor at 10 µM | 200,000 tested, under 10 active | AID 1027;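 active = luciferase activation factor, scaled between plate controls, of at least 2 with compound at 10 µM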
Target sequence (P08659 whole entry, looked up): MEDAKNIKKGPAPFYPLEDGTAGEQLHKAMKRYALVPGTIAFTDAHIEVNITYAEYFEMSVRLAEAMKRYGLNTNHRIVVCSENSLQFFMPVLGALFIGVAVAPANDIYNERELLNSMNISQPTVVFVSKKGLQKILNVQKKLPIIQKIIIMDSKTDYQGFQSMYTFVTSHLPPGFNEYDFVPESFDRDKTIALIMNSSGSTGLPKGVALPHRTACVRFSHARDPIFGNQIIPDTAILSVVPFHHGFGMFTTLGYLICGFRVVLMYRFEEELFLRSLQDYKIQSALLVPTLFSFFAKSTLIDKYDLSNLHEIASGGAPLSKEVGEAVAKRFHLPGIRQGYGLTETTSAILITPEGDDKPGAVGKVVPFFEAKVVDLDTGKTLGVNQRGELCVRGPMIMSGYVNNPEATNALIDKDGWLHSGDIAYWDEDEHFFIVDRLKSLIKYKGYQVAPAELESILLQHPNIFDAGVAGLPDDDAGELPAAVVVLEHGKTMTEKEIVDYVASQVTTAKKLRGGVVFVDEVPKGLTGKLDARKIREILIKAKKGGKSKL
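Assay system: Luciferase/luciferin reagent mix; Medium: PBS as buffer for the ATP substrate; Dosing: test compounds dosed from 2 mM stocks in 100% DMSO; Times: 10 min, room temperature; Signal: luminescence from luciferase reaction; Read-out: luciferase activation; Controls: No-ATP low control, compound-free enzyme-plus-ATP high control.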
APP 5'UTR act – APP 5'UTR luciferase reporter activation. SH-SY5Y APP 5'UTR luciferase reporter, luminescence; zero percent = DMSO vehicle wells. activation, % at 2 µM. 1% of 190,000 active;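 active = activation above a set limit, based on mean plus 3 SD of controls, cut at about 140% in these data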
FLuc inhib CS – counter-screen for luciferase assay inhibitors: firefly luciferase inhibition | P08659 | ATPLite firefly luciferase biochemical luminescence, 10 min | inhibition, % at 10 µM | 1.5% of 200,000 active | AID 1006;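 active = inhibition above about 50% when tested at 10 µM, limit read from the data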
Hits are given with their value; . = inactive; / = no result shown. In the library only some 4.3% were active in any assay of this set; here they are far more common.

SMILES	NF-kB expr up	STAT1 act	FLuc stim CS	APP 5'UTR act	FLuc inhib CS
O=C(Nc1ccc(Cl)cc1Cl)c1n[nH]c(Cn2cncn2)n1	.	.	.	.	64
Cc1ccc(NC(=O)c2ccc3ccccc3n2)cc1S(=O)(=O)N(C)C	.	134	.	.	.
CCc1c(C)nc(SCC(N)=O)c(C#N)c1C	.	.	.	/	.
O=C(N=Nc1c(O)[nH]c2ccccc12)c1ccc2c(c1)OCO2	.	.	.	.	93
COc1cc(C(=O)NCc2nnc(SCC(=O)N3CCOCC3)o2)cc(OC)c1OC	.	.	.	.	.
CCCC(=O)Nc1sc2c(c1C(=O)Nc1ccccn1)CCCC2	.	.	.	.	.
CCSc1nn2c(=O)c3ccccc3nc2s1	.	131	.	.	.
O=C1CC(c2ccco2)CC2=C1C1c3ccccc3C(=O)N1c1ccccc1N2 (stereo not drawn)	8.4	.	.	.	.
COc1ccc2cc(N=Cc3nc(-c4ccc(C)cc4)oc3O)cnc2c1	.	.	.	.	.
O=C(Nc1ccc(OC(=O)c2ccco2)cc1)c1ccco1	.	.	.	.	66
Cc1ccc(OCCn2cnc3c(N)ncnc32)cc1	.	129	.	.	.
Cc1ccc(NC(=O)c2cc3nc(C)cc(C)n3n2)cc1	4.2	142	.	146	.
O=C(NC(=O)c1ccccc1)NC1(C(F)(F)F)OCCO1	4.2	135	.	.	.
COc1cc2c(cc1OC)CN(CC(=O)Nc1ccc(Cl)c(S(=O)(=O)N(C)C)c1)CC2	.	.	.	.	.
N/C(=N\OC(=O)c1ccco1)c1ccccn1	.	.	.	.	55
CCOc1ccc(Br)cc1S(=O)(=O)NC(=O)c1ccccc1	.	.	.	.	.
COc1ccc(-c2csc(NC(C)=O)n2)cc1OC	.	.	.	.	.
COc1ccc(CSc2nc3ccccc3[nH]2)cc1	5.7	.	.	150	82
Cc1ccc(Cn2c(=N)n(CC(=O)c3ccccc3)c3ccccc32)cc1	.	.	.	.	.
CCNS(=O)(=O)c1ccc(NC(=O)c2ccc(Cn3cc(Br)cn3)o2)cc1	.	.	.	.	.
CCCN1C(=O)c2cc(C(=O)Nc3ccc(OC)cc3OC)ccc2C1Nc1ccc(OC)cc1OC (stereo not drawn)	.	.	.	.	.
CCc1ccc2oc(-c3cc(N=Cc4cccc(OC)c4O)ccc3O)nc2c1	4.2	.	.	162	84
CCc1nc2cc3sc(CC)nc3cc2s1	.	147.8	.	.	.
O=C1CC(c2cccs2)Sc2nc3ccccc3n21 (stereo not drawn)	.	129	.	.	.
Cc1ccc(-n2c(C)nn(CCOc3ccccc3)c2=O)cc1	.	134	.	.	.
SMILES	NF-kB expr up	STAT1 act	FLuc stim CS	APP 5'UTR act	FLuc inhib CS
CC(C)Oc1ccc2ccccc2c1C=O	.	.	.	.	.
c1ccc2nc(-c3nccs3)ccc2c1	.	131	.	.	.
N#CCN1CCC(c2cc(-c3ccco3)n[nH]2)CC1	.	.	.	.	.
CCCCOc1ccc(-c2cnc3ccccc3n2)cc1	3.6	149	.	/	.
COc1cc(/C=N/n2c(C)n[nH]c2=S)ccc1OCc1ccc(F)cc1	.	129	.	.	.
Cc1cc(C(=O)Nc2nc(C)c(C(=O)N(C)C)s2)ccc1[N+](=O)[O-]	.	150	.	.	.
CCCCCc1ccc(-c2ccc(/C=C/C(N)=O)cc2)nc1	.	.	.	.	.
CCCCC(=O)Nc1ccc(N2CCCC2)cc1	/	.	/	.	/
CN(C)/C=C(\C#N)C(=O)Nc1ccc(O)cc1F	.	.	.	.	.
O=c1oc2ccccc2cc1-c1nc2c(s1)CCCC2	.	.	.	188	67
COc1ccc(-c2c(C)nn(-c3ccccc3)c2N)cc1	.	.	.	.	.
CC1(C)CC(=O)c2sc(NC(=O)c3ccc4ncsc4c3)nc2C1	.	.	.	.	54.7
Fc1cccc(/C=N/Nc2nc3ccccc3[nH]2)c1	.	141	.	.	.
COc1ccc(/C=N/Nc2ccc([N+](=O)[O-])cc2S(=O)(=O)N2CCN(C)CC2)cc1	5.5	.	.	/	.
CCn1nnc(NC(=O)C(c2ccccc2)c2ccccc2)n1	.	.	.	.	.
COc1cccc(OC)c1C(=O)Nc1ccc2c3c(cccc13)CC2	.	.	.	.	.
COc1cc(/C=C(\C#N)c2nc3c(s2)CCCC3)ccc1O	.	.	.	.	.
O=C(NCCc1ccccc1)C(=S)N1CCCCC1	.	.	.	.	.
Cc1oncc1-c1csc(-c2ccccc2Cl)n1	.	143	.	.	.
C/C=C/c1cc(CN2CCN(c3ccc(OC)cc3)CC2)c(O)c(OC)c1	.	.	.	.	.
Cc1cc(-c2nnc(CCC(=O)NC(Cc3ccccc3)c3ccccc3)o2)no1 (stereo not drawn)	.	.	.	.	.
C/C(=N\Nc1ccccn1)c1cccs1	.	137	.	.	.
CSc1nc2ccc(NC(=O)c3ccco3)cc2s1	4	140	.	.	.
CC(C)CC(=O)Nc1ccc2oc(-c3cccnc3)nc2c1	.	.	.	.	.
N#CC1=C(N)OC2=C(CCc3ccccc32)C1c1ccccc1 (stereo not drawn)	4.7	.	.	.	.
SMILES	NF-kB expr up	STAT1 act	FLuc stim CS	APP 5'UTR act	FLuc inhib CS
Cc1nn(-c2ccccc2)c(Cl)c1/C=N/NC(=O)c1ccccc1NS(=O)(=O)c1cccs1	.	.	.	.	.
Brc1ccccc1-n1nnc(-c2cccnc2)n1	.	.	.	.	.
Cc1ccc(NC(=O)CSc2nnc(-c3cccnc3)n2CCN2CCCCC2)cc1	.	.	.	.	.
O=C1C(c2c(O)[nH]c3ccccc23)=Nc2ccccc21	/	/	.	/	.
Cc1ccc(C2=Nc3ccccc3N=C(C(Cl)Cl)C2)cc1	4	.	.	.	.
Cc1cccc(N(CC(=O)Nc2ccc(F)cc2)S(C)(=O)=O)c1	.	.	.	.	.
Cc1ccc(C(=O)NCC(=O)OCc2csc(-c3ccccc3)n2)cc1	.	.	.	.	.
O=c1c2cc(N3CCOCC3)ccc2[nH]c(=S)n1CCc1ccccc1	.	132	.	.	.
Cc1ccc(-n2nnnc2SCC(=O)N2CC(=O)Nc3ccccc32)cc1	.	.	.	.	.
O=C(Nc1ccc2c(c1)OCCO2)c1ccccn1	.	.	.	.	93
COc1cc(NC(=O)CSc2nc3ccccc3cc2C)c(C(=O)O)cc1OC	8.7	.	.	.	.
Cc1cccc(NC(=S)NC(=O)c2ccc(Br)o2)c1C	.	.	.	.	.
CN1CC(=O)N(CC(=O)Nc2cc(Cl)cc(Cl)c2)C1=O	.	.	.	.	.
Cc1ccc(NC(=S)N2CCCC(CO)C2)c(C)c1 (stereo not drawn)	.	.	.	.	.
Cc1cnc(C(=O)Nc2ccc(F)cc2)cn1	.	.	.	.	.
COc1ccc(/C(O)=C/c2nc3ccccc3n(-c3ccccc3)c2=O)cc1	.	.	.	.	.
